Laboratory results as given in ChEMBL document CHEMBL1122695, “C1-Methylated 5-hydroxy-2-(dipropylamino)tetralins: central dopamine-receptor stimulating activity” (1984).
Active and inactive are the calls of the source. The rule behind the calls is not given here.

Assays:
Rattus norvegicus [1] = species: Rattus norvegicus; experiment: Reduction in accumulated dopa is indicated with Motor activity value; format: functional
Outline: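 Rats given reserpine (10 mg/kg ip) 6 h and α-methyl-p-tyrosine methyl ester (250 mg/kg ip) 1 h before testing. Compounds were then given sc in the neck, n = 4, at 1 or 10 mg/kg in saline; controls received saline. Photocell motility meters, one rat per cage, recorded activity for 60 min immediately after dosing, with gross behavior observed.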

Rattus norvegicus [2] = species: Rattus norvegicus; experiment: Half maximal decrease of dopa accumulation in limbic portion of reserpinized rats; format: functional; conditions: Limbic system
Outline: (§1)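 Reserpinized rats; Dopa accumulation measured after the decarboxylase inhibitor NSD 1015 (100 mg/kg), Dopa determined spectrophotometrically. Compounds in saline, given subcutaneously at four to six dose levels. A dose-response curve was built per compound and brain area (limbic, striatal). ED50 is the dose giving half-maximal decrease of Dopa, estimated graphically. SEM was below 15% of the mean at each point.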

Rattus norvegicus [3] = species: Rattus norvegicus; experiment: Half maximal decrease of dopa accumulation in striatal brain portion of reserpinized rats; format: functional; outline: as §1
Rattus norvegicus [4] = species: Rattus norvegicus; experiment: Half maximal decrease of dopa accumulation in striatal brain portion of reserpinized rats; I =Inactive; format: functional, organism-based; outline: as §1
Rattus norvegicus [5] = species: Rattus norvegicus; experiment: Half maximal decrease of dopa accumulation in limbic portion of reserpinized rats; I =Inactive; format: functional, organism-based; conditions: Limbic system; outline: as §1

Structure (SMILES): Br.CCCN(CCC)[C@H]1CCc2c(O)cccc2[C@@H]1C
- Motor activity (Rattus norvegicus [1]): 406 Counts hr-1
- ED50 (Rattus norvegicus [2]): 0.66 µmol/kg
- ED50 (Rattus norvegicus [3]): 0.725 µmol/kg

Structure (SMILES): Br.CCCN(CCC)[C@H]1CCc2c(O)cccc2[C@H]1C
- Motor activity (Rattus norvegicus [1]): 52 Counts hr-1
- ED50 (Rattus norvegicus [2]): 0.67 µmol/kg
- ED50 (Rattus norvegicus [3]): 0.8 µmol/kg

Structure (SMILES): CCCN(CCC)[C@H]1CCc2c(O)cccc2C1(C)C
- Motor activity (Rattus norvegicus [1]): inactive
- ED50 (Rattus norvegicus [4]): inactive
- ED50 (Rattus norvegicus [5]): inactive
